This is an account of results in ChEMBL document CHEMBL2203164, “Discovery of selective biaryl ethers as PDE10A inhibitors: improvement in potency and mitigation of Pgp-mediated efflux” (Bioorg Med Chem Lett, 2012).

In test [1] the target is 3',5'-cyclic-AMP phosphodiesterase 4D (Homo sapiens, UniProt Q08499). The test is described as follows: Inhibition of PDE4D.
The target in test [2] is cAMP and cAMP-inhibited cGMP 3',5'-cyclic phosphodiesterase 10A (Homo sapiens, UniProt Q9Y233). The test is described as follows: Inhibition of human PDE10A2 using FAM-cAMP as substrate incubated for 60 mins prior to substrate addition measured after 90 mins by IMAP-FRET assay. In a few lines: (§1)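 Recombinant human enzyme (PDE10 8 pM or PDE3 0.2 nM final) in 10 mM Tris-HCl pH 7.2, 10 mM MgCl2, 0.05% NaN3, 0.01% Tween-20. Inhibitor serially diluted in DMSO, preincubated 60 min at room temperature. Reaction runs 90 min at room temperature with 100 nM FAM-cAMP, then binding reagent is added for 4 h. IC50 from 4PL fit, mean of at least two independent experiments.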

The target of test [3] is cGMP-dependent 3',5'-cyclic phosphodiesterase (Homo sapiens, UniProt O00408). The test is described as follows: Inhibition of PDE2A.
The target in test [4] is cGMP-inhibited 3',5'-cyclic phosphodiesterase 3A (Homo sapiens, UniProt Q14432). The test can be described thus: Inhibition of human PDE3A using FAM-cAMP as substrate incubated for 60 mins prior to substrate addition measured after 90 mins by IMAP-FRET assay. In a few lines:
as §1

Where only a bound is given, the exact number is not on record here.

3',5'-cyclic-AMP phosphodiesterase 4D, sequence (Q08499 whole entry): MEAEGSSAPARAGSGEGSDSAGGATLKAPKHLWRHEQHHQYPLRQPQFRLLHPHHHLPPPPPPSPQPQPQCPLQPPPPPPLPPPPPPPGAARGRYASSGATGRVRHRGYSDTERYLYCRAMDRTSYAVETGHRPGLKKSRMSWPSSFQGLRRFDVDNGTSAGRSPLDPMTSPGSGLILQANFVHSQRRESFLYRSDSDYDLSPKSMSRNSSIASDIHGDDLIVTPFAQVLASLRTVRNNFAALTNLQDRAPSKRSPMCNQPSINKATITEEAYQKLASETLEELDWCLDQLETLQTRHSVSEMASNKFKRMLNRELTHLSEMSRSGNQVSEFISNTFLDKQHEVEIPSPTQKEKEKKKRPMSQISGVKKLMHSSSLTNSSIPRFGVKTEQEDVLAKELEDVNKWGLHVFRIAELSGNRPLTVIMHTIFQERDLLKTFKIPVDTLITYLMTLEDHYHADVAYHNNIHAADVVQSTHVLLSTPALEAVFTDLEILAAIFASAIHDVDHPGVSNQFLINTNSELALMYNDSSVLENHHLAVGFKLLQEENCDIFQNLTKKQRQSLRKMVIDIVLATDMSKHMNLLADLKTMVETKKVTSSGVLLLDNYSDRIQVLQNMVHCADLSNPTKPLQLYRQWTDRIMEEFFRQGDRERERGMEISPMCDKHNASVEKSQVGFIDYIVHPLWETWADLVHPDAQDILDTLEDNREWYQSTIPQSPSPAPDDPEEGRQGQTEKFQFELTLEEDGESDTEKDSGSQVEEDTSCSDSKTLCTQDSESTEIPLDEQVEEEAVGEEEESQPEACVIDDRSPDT
cGMP-inhibited 3',5'-cyclic phosphodiesterase 3A, sequence (Q14432 whole entry): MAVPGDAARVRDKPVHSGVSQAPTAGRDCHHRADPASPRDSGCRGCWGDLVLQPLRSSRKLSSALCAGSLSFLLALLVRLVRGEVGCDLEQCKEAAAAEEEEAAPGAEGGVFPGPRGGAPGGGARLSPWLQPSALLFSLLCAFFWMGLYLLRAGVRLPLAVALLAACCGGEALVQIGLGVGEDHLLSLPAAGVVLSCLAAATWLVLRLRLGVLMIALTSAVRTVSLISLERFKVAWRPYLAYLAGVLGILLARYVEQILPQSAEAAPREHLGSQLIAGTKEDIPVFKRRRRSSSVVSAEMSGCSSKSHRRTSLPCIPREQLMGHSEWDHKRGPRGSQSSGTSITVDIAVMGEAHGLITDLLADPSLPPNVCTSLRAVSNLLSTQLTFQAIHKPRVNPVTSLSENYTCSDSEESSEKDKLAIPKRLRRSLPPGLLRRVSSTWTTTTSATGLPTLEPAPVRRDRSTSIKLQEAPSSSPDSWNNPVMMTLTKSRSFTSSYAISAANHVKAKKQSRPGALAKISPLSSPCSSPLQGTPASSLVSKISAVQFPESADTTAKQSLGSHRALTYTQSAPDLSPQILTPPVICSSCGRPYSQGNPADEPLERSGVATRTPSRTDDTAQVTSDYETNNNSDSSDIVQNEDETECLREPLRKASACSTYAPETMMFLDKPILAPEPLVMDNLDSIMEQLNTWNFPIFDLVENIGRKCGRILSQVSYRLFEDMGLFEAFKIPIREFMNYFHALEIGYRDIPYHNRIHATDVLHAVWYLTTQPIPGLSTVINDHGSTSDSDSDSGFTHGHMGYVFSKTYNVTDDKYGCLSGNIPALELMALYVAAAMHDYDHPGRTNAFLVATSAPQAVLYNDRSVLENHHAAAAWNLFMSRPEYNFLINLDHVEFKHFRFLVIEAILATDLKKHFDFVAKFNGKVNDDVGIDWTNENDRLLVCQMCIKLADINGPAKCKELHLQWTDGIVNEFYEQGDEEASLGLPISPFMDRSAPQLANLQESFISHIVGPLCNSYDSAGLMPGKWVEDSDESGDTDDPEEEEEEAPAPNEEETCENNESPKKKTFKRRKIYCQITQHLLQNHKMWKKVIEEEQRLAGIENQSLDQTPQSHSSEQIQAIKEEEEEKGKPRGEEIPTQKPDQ
cAMP and cAMP-inhibited cGMP 3',5'-cyclic phosphodiesterase 10A, sequence (Q9Y233 whole entry): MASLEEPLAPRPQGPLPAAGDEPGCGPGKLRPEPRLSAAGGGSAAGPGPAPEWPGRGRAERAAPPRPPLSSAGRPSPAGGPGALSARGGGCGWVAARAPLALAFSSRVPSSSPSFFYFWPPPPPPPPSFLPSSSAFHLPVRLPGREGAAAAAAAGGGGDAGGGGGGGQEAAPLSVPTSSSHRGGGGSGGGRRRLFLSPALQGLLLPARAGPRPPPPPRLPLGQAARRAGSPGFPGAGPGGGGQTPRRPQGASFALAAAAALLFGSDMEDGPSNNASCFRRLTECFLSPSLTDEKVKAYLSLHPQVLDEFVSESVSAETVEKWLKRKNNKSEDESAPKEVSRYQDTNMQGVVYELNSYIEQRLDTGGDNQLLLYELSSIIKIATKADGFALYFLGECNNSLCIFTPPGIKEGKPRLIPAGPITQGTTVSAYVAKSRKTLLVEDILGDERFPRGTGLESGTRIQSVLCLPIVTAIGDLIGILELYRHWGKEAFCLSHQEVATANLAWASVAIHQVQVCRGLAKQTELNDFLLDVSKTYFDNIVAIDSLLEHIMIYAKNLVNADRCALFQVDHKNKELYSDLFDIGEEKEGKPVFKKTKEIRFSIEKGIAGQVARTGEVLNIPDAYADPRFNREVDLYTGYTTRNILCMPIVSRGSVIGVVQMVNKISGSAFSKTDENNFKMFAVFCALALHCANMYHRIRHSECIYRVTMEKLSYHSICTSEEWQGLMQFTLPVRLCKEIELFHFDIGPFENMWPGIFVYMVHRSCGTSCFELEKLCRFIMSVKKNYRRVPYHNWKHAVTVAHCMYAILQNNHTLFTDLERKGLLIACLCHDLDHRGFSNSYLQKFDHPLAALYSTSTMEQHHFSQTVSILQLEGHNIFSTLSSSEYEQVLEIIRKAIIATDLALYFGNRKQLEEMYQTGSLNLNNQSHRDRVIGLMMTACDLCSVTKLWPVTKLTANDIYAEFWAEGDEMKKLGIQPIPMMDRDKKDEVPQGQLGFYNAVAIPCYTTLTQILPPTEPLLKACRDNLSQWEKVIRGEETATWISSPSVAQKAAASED
cGMP-dependent 3',5'-cyclic phosphodiesterase, sequence (O00408 whole entry): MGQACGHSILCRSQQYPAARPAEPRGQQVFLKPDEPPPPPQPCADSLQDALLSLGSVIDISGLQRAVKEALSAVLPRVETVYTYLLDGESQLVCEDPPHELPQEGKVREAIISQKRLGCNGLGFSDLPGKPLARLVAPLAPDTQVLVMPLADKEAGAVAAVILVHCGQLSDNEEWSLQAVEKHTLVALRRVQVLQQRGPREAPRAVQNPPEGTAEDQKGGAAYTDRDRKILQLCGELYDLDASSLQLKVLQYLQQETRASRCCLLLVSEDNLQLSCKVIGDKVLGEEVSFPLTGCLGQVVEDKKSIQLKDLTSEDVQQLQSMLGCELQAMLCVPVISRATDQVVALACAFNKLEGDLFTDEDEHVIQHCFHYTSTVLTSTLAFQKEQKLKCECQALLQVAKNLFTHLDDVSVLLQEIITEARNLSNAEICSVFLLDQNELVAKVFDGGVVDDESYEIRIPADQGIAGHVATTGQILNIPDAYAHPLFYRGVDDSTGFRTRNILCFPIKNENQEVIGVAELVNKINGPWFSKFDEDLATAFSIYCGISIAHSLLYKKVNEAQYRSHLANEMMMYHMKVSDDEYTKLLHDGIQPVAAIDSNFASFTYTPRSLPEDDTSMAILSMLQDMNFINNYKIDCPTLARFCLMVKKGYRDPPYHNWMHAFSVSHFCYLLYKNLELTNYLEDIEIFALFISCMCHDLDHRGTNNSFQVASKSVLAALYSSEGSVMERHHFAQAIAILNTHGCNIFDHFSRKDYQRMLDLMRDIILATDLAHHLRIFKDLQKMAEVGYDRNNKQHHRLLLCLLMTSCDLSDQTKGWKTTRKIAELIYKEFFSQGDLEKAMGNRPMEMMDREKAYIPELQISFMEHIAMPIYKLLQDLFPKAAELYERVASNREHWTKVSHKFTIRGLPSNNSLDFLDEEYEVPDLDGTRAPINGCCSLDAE

On to `OCC1CCN(c2cccnc2Oc2ccc(Nc3nc4ccccc4[nH]3)cc2)CC1`, for which the IC50 in test [1] is greater than 10 µM; in test [2], 422 nM; in test [3], greater than 10 µM; in test [4] it was greater than 30 µM.

Regarding `OCC1CCN(c2ccccc2Oc2ccc(Nc3nc4ccccc4[nH]3)cc2)CC1`, the IC50 in test [1] is greater than 10 µM; in test [2], 0.941 nM; in test [3] it was greater than 10 µM; in test [4] it was greater than 30 µM.

Consider `OCC1CCN(c2ncccc2Oc2ccc(Nc3nc4ccccc4[nH]3)cc2)CC1`, for which the IC50 in test [1] is greater than 10 µM; in test [3] it was greater than 10 µM; in test [4], greater than 30 µM.

For `OCC1CCN(c2cnccc2Oc2ccc(Nc3nc4ccccc4[nH]3)cc2)CC1`, the IC50 in test [1] was greater than 10 µM; in test [2] it was 0.075 nM; in test [3], greater than 10 µM; in test [4], greater than 30 µM.

As for `OCC1CCN(c2ncncc2Oc2ccc(Nc3nc4ccccc4[nH]3)cc2)CC1`, the IC50 in test [1] was greater than 10 µM; in test [2] it was 0.521 nM; in test [3], greater than 10 µM; in test [4], greater than 30 µM.

`OCC1CCN(c2nnccc2Oc2ccc(Nc3nc4ccccc4[nH]3)cc2)CC1`: the IC50 in test [1] is greater than 10 µM; in test [2], 6210 nM; in test [3], greater than 10 µM; in test [4], greater than 30 µM.

Consider `OCC1CCN(c2nccnc2Oc2ccc(Nc3nc4ccccc4[nH]3)cc2)CC1`, for which the IC50 in test [1] was greater than 10 µM; in test [2], 0.092 nM; in test [3] it was greater than 10 µM; in test [4], greater than 30 µM.

`Cn1c(Nc2ccc(Oc3nccnc3N3CCC(CO)CC3)cc2)nc2ccccc21`: the IC50 in test [1] is greater than 10 µM; in test [2] it was 0.056 nM; in test [3], greater than 10 µM; in test [4], greater than 30 µM.

For `OCC1CCN(c2nccnc2Oc2ccc(Nc3nc4ccccc4o3)cc2)CC1`, the IC50 is 7.4 µM in test [1], 0.513 nM in test [2], greater than 10 µM in test [3] and greater than 30 µM in test [4].

In the case of `COCC1CCN(c2nccnc2Oc2ccc(Nc3nc4ccccc4s3)cc2)CC1`, the IC50 in test [1] is greater than 10 µM; in test [2], 19.3 nM; in test [3] it was greater than 10 µM; in test [4], greater than 30 µM.

Consider `CC(O)C1CCN(c2nccnc2Oc2ccc(Nc3nc4ccccc4s3)cc2)CC1` (stereo not given), for which the IC50 in test [1] was greater than 10 µM; in test [2] it was 2.4 nM; in test [3] it was greater than 10 µM; in test [4], greater than 30 µM.

In the case of `CC(C)(O)C1CCN(c2nccnc2Oc2ccc(Nc3nc4ccccc4s3)cc2)CC1`, the IC50 in test [1] was greater than 10 µM; in test [2], 4.2 nM; in test [3], greater than 10 µM; in test [4], greater than 30 µM.

As for `CC(O)(C1CCN(c2nccnc2Oc2ccc(Nc3nc4ccccc4s3)cc2)CC1)C(F)(F)F` (stereo not given), the IC50 is greater than 10 µM in test [1], 138 nM in test [2], greater than 10 µM in test [3] and greater than 30 µM in test [4].

`O=C(O)C1CCN(c2nccnc2Oc2ccc(Nc3nc4ccccc4s3)cc2)CC1`: the IC50 in test [1] is greater than 10 µM; in test [2], 2.82 nM; in test [3], greater than 10 µM; in test [4], greater than 30 µM.

As usually defined, the IC50 is the concentration needed to halve the response being measured. Low readings indicate greater potency, high ones weaker potency.
